According to ChEMBL document CHEMBL1157038, “Synthesis and in vitro microbiological evaluation of an array of biolabile 2-morpholino-N-(4,6-diarylpyrimidin-2-yl)acetamides” (2010):
Converted amounts (≈) assume the structure as drawn.

Legend:
Assay type in all cases: functional
Aspergillus flavus = assay: Antifungal activity against Aspergillus flavus after 1 to 7 days by twofold serial dilution method
How it was run: (§1)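 Test compounds were made as 1 mg/mL DMSO stocks. Spores from 1–7 day Sabouraud agar slants were suspended in Sabouraud dextrose broth at pH 5.6. Final inoculum 1.1–1.5×10² cfu/mL. First dilution was 0.4 mL stock plus 1.6 mL seeded broth, followed by six twofold serial dilutions. Controls held seeded broth only. Incubated at 28 °C; MIC read visually after 72–96 h.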

Rhizopus = assay: Antifungal activity against Rhizopus after 1 to 7 days by twofold serial dilution method; how it was run: as §1
Klebsiella pneumoniae = assay: Antibacterial activity against Klebsiella pneumoniae after 24 hrs by twofold serial dilution method
How it was run: (§2)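 Compounds dissolved in DMSO as 1 mg/mL stock. Seeded nutrient broth prepared from 24 h nutrient agar cultures, adjusted by plate count. Final inoculum 10⁵ cfu/mL at pH 7.4. First dilution was 0.4 mL stock in 1.6 mL seeded broth, then serial twofold through six dilutions. Seeded-broth-only tubes served as controls. Incubated at 37 °C; MIC read visually at 24 h.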

Pseudomonas = assay: Antibacterial activity against Pseudomonas after 24 hrs by twofold serial dilution method; how it was run: as §2
Mucor = assay: Antifungal activity against Mucor after 1 to 7 days by twofold serial dilution method; how it was run: as §1
Escherichia coli = assay: Antibacterial activity against Escherichia coli after 24 hrs by twofold serial dilution method; how it was run: as §2
Vibrio cholerae = assay: Antibacterial activity against Vibrio cholerae after 24 hrs by twofold serial dilution method
Nannizzia gypsea = assay: Antifungal activity against Microsporum gypseum after 1 to 7 days by twofold serial dilution method; how it was run: as §1
Staphylococcus aureus = assay: Antibacterial activity against Staphylococcus aureus after 24 hrs by twofold serial dilution method; how it was run: as §2

Row | SMILES | MIC (Aspergillus flavus) [µg/mL] | MIC (Rhizopus) [µg/mL] | MIC (Klebsiella pneumoniae) [µg/mL] | MIC (Pseudomonas) [µg/mL] | MIC (Mucor) [µg/mL] | MIC (Escherichia coli) [µg/mL] | MIC (Vibrio cholerae) [µg/mL] | MIC (Nannizzia gypsea) [µg/mL] | MIC (Staphylococcus aureus) [µg/mL]
1 | O=C(CN1CCOCC1)Nc1nc(-c2ccccc2)cc(-c2ccccc2)n1 | 200 (≈ 534 µM) | 100 (≈ 267 µM) | 50 (≈ 134 µM) | 100 (≈ 267 µM) | 100 (≈ 267 µM) | 200 (≈ 534 µM) | 200 (≈ 534 µM) | 200 (≈ 534 µM) | 200 (≈ 534 µM)
2 | Cc1ccc(-c2cc(-c3ccc(F)cc3)nc(NC(=O)CN3CCOCC3)n2)cc1 | 200 (≈ 492 µM) | 50 (≈ 123 µM) | 50 (≈ 123 µM) | 100 (≈ 246 µM) | 100 (≈ 246 µM) | 50 (≈ 123 µM) | 12.5 (≈ 30.8 µM) | 12.5 (≈ 30.8 µM) | 12.5 (≈ 30.8 µM)
3 | COc1ccc(-c2cc(-c3ccc(F)cc3)nc(NC(=O)CN3CCOCC3)n2)cc1 | 6.25 (≈ 14.8 µM) | 200 (≈ 473 µM) | 100 (≈ 237 µM) | 6.25 (≈ 14.8 µM) | 6.25 (≈ 14.8 µM) | 50 (≈ 118 µM) | 100 (≈ 237 µM) | 100 (≈ 237 µM) | 200 (≈ 473 µM)
4 | O=C(CN1CCOCC1)Nc1nc(-c2ccccc2)cc(-c2ccc(F)cc2)n1 | 6.25 (≈ 15.9 µM) | 100 (≈ 255 µM) | 6.25 (≈ 15.9 µM) | 100 (≈ 255 µM) | 50 (≈ 127 µM) | 50 (≈ 127 µM) | 50 (≈ 127 µM) | 200 (≈ 510 µM) | 200 (≈ 510 µM)
5 | COc1ccc(-c2cc(-c3ccc(C)cc3)nc(NC(=O)CN3CCOCC3)n2)cc1 | 100 (≈ 239 µM) | 12.5 (≈ 29.9 µM) | 50 (≈ 119 µM) | 50 (≈ 119 µM) | 50 (≈ 119 µM) | 200 (≈ 478 µM) | 12.5 (≈ 29.9 µM) | 50 (≈ 119 µM) | 100 (≈ 239 µM)
6 | O=C(CN1CCOCC1)Nc1nc(-c2ccc(F)cc2)cc(-c2ccc(F)cc2)n1 | 12.5 (≈ 30.5 µM) | 6.25 (≈ 15.2 µM) | 50 (≈ 122 µM) | 6.25 (≈ 15.2 µM) | 6.25 (≈ 15.2 µM) | 6.25 (≈ 15.2 µM) | 50 (≈ 122 µM) | 100 (≈ 244 µM) | 100 (≈ 244 µM)
7 | Cc1ccc(-c2cc(-c3ccccc3)nc(NC(=O)CN3CCOCC3)n2)cc1 | 100 (≈ 257 µM) | 50 (≈ 129 µM) | 100 (≈ 257 µM) | 50 (≈ 129 µM) | 50 (≈ 129 µM) | 50 (≈ 129 µM) | 100 (≈ 257 µM) | 50 (≈ 129 µM) | 50 (≈ 129 µM)
8 | COc1ccc(-c2cc(-c3ccccc3)nc(NC(=O)CN3CCOCC3)n2)cc1 | 100 (≈ 247 µM) | 100 (≈ 247 µM) | 100 (≈ 247 µM) | 50 (≈ 124 µM) | 200 (≈ 494 µM) | 200 (≈ 494 µM) | 100 (≈ 247 µM) | 100 (≈ 247 µM) | 50 (≈ 124 µM)
9 | O=C(O)c1cn(C2CC2)c2cc(N3CCNCC3)c(F)cc2c1=O [CIPROFLOXACIN] | – | – | – | 25 (≈ 75.4 µM) | – | 25 (≈ 75.4 µM) | 50 (≈ 151 µM) | – | –
10 | OC(Cn1cncn1)(Cn1cncn1)c1ccc(F)cc1F [FLUCONAZOLE] | 50 (≈ 163 µM) | 25 (≈ 81.6 µM) | – | – | 25 (≈ 81.6 µM) | – | – | 25 (≈ 81.6 µM) | –
